Molecules are shown by their SMILES.

12 compounds from ChEMBL document CHEMBL3352737, “Discovery of potent and selective spiroindolinone MDM2 inhibitor, RO8994, for cancer therapy” (Bioorg Med Chem, 2014) can be followed below.

A short description of series [1]: Antiproliferative activity against wild-type p53 expressing human HCT116 cells assessed as inhibition of cell proliferation by MTT assay. The series is classed as functional, cell-based. As to conditions: HCT-116. For orientation: Formazan colour is commonly taken as a measure of viable cells.
The next series concerns RKO. Put plainly: Antiproliferative activity against wild-type p53 expressing human RKO cells assessed as inhibition of cell proliferation by MTT assay. The series is classed as functional, cell-based.
A further series has as its system SW480. Put plainly: Antiproliferative activity against p53 mutant expressing human SW480 cells assessed as inhibition of cell proliferation by MTT assay. It is filed as functional, cell-based.
The subject of the next series is MDA-MB-435. Kind of series: Antiproliferative activity against p53 mutant expressing human MDA-MB-435 cells assessed as inhibition of cell proliferation by MTT assay. The series is classed as functional, cell-based.
Series [2] concerns the target T1, Tumour suppressor p53/oncoprotein Mdm2 (Homo sapiens, UniProt Q00987). Kind of series: Inhibition of p53-MDM2 (unknown origin) interaction using 0.2% BSA buffer after 1 hr by HTRF assay. The series is classed as protein assay. In general terms: TR-FRET usually uses a lanthanide donor and a delayed reading to cut background.
Series [3] concerns the target T1, Tumour suppressor p53/oncoprotein Mdm2. Put plainly: Inhibition of p53-MDM2 (unknown origin) interaction using 0.02% BSA buffer after 1 hr by HTRF assay. The series is classed as protein assay.
A short description of series [4]: Cmax in C57 mouse at 25 mg/kg, po. The series is classed as ADME, organism-based. More on the design: dose 25 mg/kg, route oral. To be noted: in vivo. A digest of the protocol: (§1)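 Male C57 mice received a single dose, given orally or intravenously in separate arms. Plasma pharmacokinetic parameters were derived from the resulting concentration–time data and reported as means.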

Series [5] can be described thus: Total plasma clearance in C57 mouse at 5 mg/kg, iv. It is filed as ADME, organism-based. More on the design: dose 5 mg/kg, route intravenous. The gist of the method: as §1
Series [6] is described as follows: Apparent terminal half life in C57 mouse at 5 mg/kg, iv. It is filed as ADME, organism-based. More on the design: dose 5 mg/kg, route intravenous. As to conditions: in vivo, read-out: betat1/2(app) (converted). The gist of the method: as §1
Series [7] in a line: Oral bioavailability in C57 mouse at 25 mg/kg. The series is classed as ADME, organism-based. To be noted: in vivo. The gist of the method: as §1
Series [8] can be described thus: Cmax in C57 mouse at 50 mg/kg, po. The series is classed as ADME, organism-based. More on the design: dose 50 mg/kg, route oral. As to conditions: in vivo. The gist of the method: as §1
Series [9] can be described thus: Oral bioavailability in C57 mouse at 50 mg/kg. It is filed as ADME, organism-based. As to conditions: in vivo. The gist of the method: as §1

T1 sequence (P04637 whole entry): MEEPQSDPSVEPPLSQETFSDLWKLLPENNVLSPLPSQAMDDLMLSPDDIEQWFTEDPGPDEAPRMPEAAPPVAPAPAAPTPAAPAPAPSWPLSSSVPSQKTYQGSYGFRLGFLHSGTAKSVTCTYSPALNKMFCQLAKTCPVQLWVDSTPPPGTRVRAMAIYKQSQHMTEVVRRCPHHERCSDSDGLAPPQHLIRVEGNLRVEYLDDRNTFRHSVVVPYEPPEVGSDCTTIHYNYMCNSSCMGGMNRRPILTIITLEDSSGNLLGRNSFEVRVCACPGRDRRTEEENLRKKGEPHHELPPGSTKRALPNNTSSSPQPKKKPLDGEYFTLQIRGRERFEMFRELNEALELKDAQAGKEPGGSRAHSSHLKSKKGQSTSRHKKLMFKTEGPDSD
T1 sequence (Q00987 whole entry): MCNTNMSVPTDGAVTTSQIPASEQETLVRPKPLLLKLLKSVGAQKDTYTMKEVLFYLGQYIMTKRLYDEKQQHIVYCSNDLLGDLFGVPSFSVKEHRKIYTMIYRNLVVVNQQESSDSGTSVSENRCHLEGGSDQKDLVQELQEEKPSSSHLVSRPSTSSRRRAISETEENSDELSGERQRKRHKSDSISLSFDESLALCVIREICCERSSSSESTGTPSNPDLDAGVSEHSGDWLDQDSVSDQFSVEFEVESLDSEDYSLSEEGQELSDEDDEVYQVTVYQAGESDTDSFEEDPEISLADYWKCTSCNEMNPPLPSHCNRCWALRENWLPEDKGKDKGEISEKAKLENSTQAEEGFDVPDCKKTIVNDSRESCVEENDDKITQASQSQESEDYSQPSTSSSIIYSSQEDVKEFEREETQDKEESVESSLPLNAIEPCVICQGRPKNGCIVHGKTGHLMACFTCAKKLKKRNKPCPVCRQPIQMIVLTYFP

With `COc1cc(NC(=O)[C@@H]2N[C@@H](CC(C)(C)C)[C@@]3(C(=O)Nc4cc(Cl)ccc43)[C@H]2c2cccc(Cl)c2F)ccc1C(=O)O`, the IC50 is 0.05 µM in series [1], 0.24 µM in the series with RKO, 14.4 µM in the series on SW480 and 11.5 µM with MDA-MB-435.
For the compound `COc1cc(NC(=O)[C@H]2N[C@H](CC(C)(C)C)[C@]3(C(=O)Nc4cc(Cl)ccc43)[C@@H]2c2cccc(Cl)c2F)ccc1C(=O)O`, the IC50 in series [2] was determined as 3.74 µM; in series [3], 3.09 µM.
For the compound `COc1cc(C(=O)O)ccc1NC(=O)[C@@H]1N[C@@H](CC(C)(C)C)[C@@]2(C(=O)Nc3cc(Cl)ccc32)[C@H]1c1cccc(Cl)c1F`, the IC50 was 0.01 µM in series [1], 0.02 µM in the series on RKO, 9.8 µM with SW480 and 12.1 µM in the series on MDA-MB-435. In [4], the peak level (Cmax) was 0.8 µg/mL. In [5], this compound registered a clearance of 2.08 L/h/kg. In [6], the half-life was 11.1 h. For the same compound, in series [7], the bioavailability is 21%.
For the compound `CC(C)(C)C[C@@H]1N[C@@H](C(=O)Nc2ccc(C(N)=O)cc2)[C@H](c2cccc(Cl)c2F)[C@]12C(=O)Nc1cc(Cl)ccc12`, the IC50 amounted to 0.005 µM in series [2]; 0.005 µM in [3]; 0.07 µM in series [1]; 0.15 µM in the series with RKO; 14.3 µM in the series with SW480; 11.6 µM in the series on MDA-MB-435. The clearance in series [5] was determined as 0.21 L/h/kg. For the same compound, in series [6], the half-life was 10.4 h. Moreover, the Cmax in [8] is 8.3 µg/mL. The compound also displayed a bioavailability in [9] of 63%.
On to `COc1cc(NC(=O)[C@@H]2N[C@@H](CC(C)(C)C)[C@@]3(C(=O)Nc4cc(Cl)ccc43)[C@H]2c2cccc(Cl)c2F)ccc1C(N)=O`, for which the IC50 came out at 0.08 µM in series [1], 0.09 µM in the series on RKO, 3.96 µM in the series with SW480 and 6.92 µM in the series on MDA-MB-435.
On to `CC(C)(C)C[C@@H]1N[C@@H](C(=O)Nc2ccc(C(N)=O)cc2F)[C@H](c2cccc(Cl)c2F)[C@]12C(=O)Nc1cc(Cl)ccc12`, for which the IC50 in series [2] was determined as 0.007 µM; in series [3], 0.007 µM; in [1] it was 0.12 µM; in the series with RKO, 0.22 µM; in the series with SW480, 7.1 µM; in the series with MDA-MB-435, 10 µM. In series [5], this compound registered a clearance of 0.204 L/h/kg. Further, the half-life in series [6] was 15.3 h. The compound also gave a Cmax in [8] of 13.1 µg/mL. Also, the bioavailability in series [9] was determined as 75%.
As for `CC(C)(C)C[C@@H]1N[C@@H](C(=O)Nc2ccc(OCCO)cc2)[C@H](c2cccc(Cl)c2F)[C@]12C(=O)Nc1cc(Cl)ccc12`, the IC50 stood at 0.008 µM in series [2]; 0.18 µM in series [1]; 0.28 µM with RKO; 11.3 µM in the series with SW480; 10.8 µM in the series on MDA-MB-435.
On to `COc1cc(OCCO)ccc1NC(=O)[C@@H]1N[C@@H](CC(C)(C)C)[C@@]2(C(=O)Nc3cc(Cl)ccc32)[C@H]1c1cccc(Cl)c1F`, for which the IC50 in series [1] was 0.008 µM; in the series on RKO, 0.016 µM; in the series on SW480, 4.45 µM; in the series with MDA-MB-435 it was 9.5 µM. In series [4], the peak level (Cmax) was 4.3 µg/mL. The compound further displayed a clearance in series [5] of 0.402 L/h/kg. Moreover, the half-life in series [6] was 6.6 h. This compound returned a bioavailability in series [7] of 55%.
Regarding `COc1cc(C(N)=O)ccc1NC(=O)[C@@H]1N[C@@H](CC(C)(C)C)[C@@]2(C(=O)Nc3cc(Cl)cc(F)c32)[C@H]1c1cccc(Cl)c1F`, the IC50 in series [2] amounted to 0.006 µM; in series [1] it was 0.12 µM; in the series with RKO it was 0.08 µM; in the series with SW480 it was 10.5 µM; with MDA-MB-435, 12 µM.
As for `CC(C)(C)C[C@@H]1N[C@@H](C(=O)Nc2ccc(C(N)=O)cc2)[C@H](c2cccc(Cl)c2F)[C@]12C(=O)Nc1cc(Cl)c(F)cc12`, the half-maximal inhibitory concentration (IC50) is 0.18 µM in series [1], 0.43 µM with RKO, 15.2 µM in the series on SW480 and 10.9 µM in the series on MDA-MB-435. The compound further displayed a clearance in series [5] of 0.156 L/h/kg. Further, the half-life in series [6] is 8.8 h. Besides, the Cmax in series [8] amounted to 8.7 µg/mL. The bioavailability in [9] came to 45%.
`CC(=O)N1CCCC([C@]2(Cc3cccc(Cl)c3)C(=O)Nc3cc(Cl)ccc32)C1` (stereo partly specified) gave an IC50 in [2] of 3.9 µM.
`COc1cc(C(N)=O)ccc1NC(=O)[C@@H]1N[C@@H](CC(C)(C)C)[C@@]2(C(=O)Nc3c2ccc(Cl)c3F)[C@H]1c1cccc(Cl)c1F` (racemic): the IC50 is 0.018 µM in series [2]; 0.015 µM in [3]; 0.67 µM in series [1]; 1.08 µM in the series with RKO; 7.5 µM in the series with SW480; 9.4 µM in the series on MDA-MB-435.

The term IC50 denotes the concentration that inhibits the measured activity by half. Usually Cmax stands for the maximum level reached in the sampled fluid or tissue. In general, clearance refers to a measure of how efficiently the substance is removed, as volume per time. Read a high clearance as efficient removal. As usually defined, the bioavailability is the share of a dose that reaches the circulation, judged against a reference dose that is usually intravenous.
